Test results from ChEMBL document CHEMBL1135477, “Antifungal agents. 10. New derivatives of 1-[(aryl)[4-aryl-1H-pyrrol-3-yl]methyl]-1H-imidazole, synthesis, anti-candida activity, and quantitative structure-analysis relationship studies” (J Med Chem, 2002).
In brackets after ≈: the same amount, converted by molar mass. One block for each compound: values may come before it.

How the values were obtained:
Format in all cases: functional
[1] = biological target: Lanosterol 14-alpha demethylase (Candida albicans (strain SC5314 / ATCC MYA-2876) (Yeast), UniProt P10613); assay: Anticandida activity- (MIC90 compound) / (MIC90 bifonazole)
Candida [2] = assay: Tested In vitro for antifungal activity against Candida species. at pH 7.2; (range is from 4 to 32)
Summary of the method: (§1)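 Liquid serial-dilution MIC against 3 freshly isolated clinical Candida strains (two C. glabrata, one C. krusei) in Sabouraud broth at pH 7.2 or 5.8. Inoculum was 10³/mL after 18 h pre-culture at 37 °C, read at 24 h, 37 °C. Range was 0.25–256 μg/mL. Endpoint was no visible growth versus a DMSO/water blank.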

Candida [3] = assay: In vitro antifungal activity against 40 strains at pH 5.8,(percent of resistant species at 256 ug/mL)
Summary of the method: (§2)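 Broth serial-dilution test in Sabouraud broth at pH 7.2 or 5.8, against 40 fresh clinical C. albicans isolates from hospitalized patients. Inocula were 10³/mL, pre-grown 18 h at 37 °C in Sabouraud dextrose broth. Compound from a DMSO/water stock was twofold-diluted over 0.25–256 µg/mL. Visible growth was read at 24 h, 37 °C.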

Candida albicans [4] = assay: In vitro antifungal activity against 40 strains of Candida albicans at pH 5.8; (range is from 1 to 16)
Summary of the method: (§3)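 Broth serial-dilution MIC against 40 clinical C. albicans isolates from hospitalized patients, grown in Sabouraud broth at pH 7.2 or 5.8. Cells were pre-grown 18 h at 37 °C, inoculated at 10³/mL, and read at 24 h, 37 °C. Doubling dilutions ran 0.25–256 μg/mL from a DMSO/water solution. MIC was the lowest concentration with no visible growth against a DMSO/water blank.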

Candida [5] = assay: Tested In vitro for antifungal activity against Candida species. at pH 7.2; summary of the method: as §1
Candida albicans [6] = assay: In vitro antifungal activity against 40 strains of Candida albicans at pH 7.2; minimum inhibitory concentration (range is from 4 to 64); summary of the method: as §3
Candida albicans [7] = assay: In vitro antifungal activity against 40 strains of Candida albicans at pH 7.2; (percent of resistant species at 256 ug/mL); summary of the method: as §2
Candida [8] = assay: Tested in vitro for antifungal activity against Candida species. at pH 5.8 ( range is from 8 to 16); summary of the method: as §1
Candida albicans [9] = assay: In vitro antifungal activity against 40 strains of Candida albicans at pH 7.2; summary of the method: as §3
Candida albicans [10] = assay: In vitro antifungal activity against 40 strains of Candida albicans at pH 5.8; summary of the method: as §3
Candida [11] = assay: Tested In vitro for antifungal activity against Candida species. at pH 7.2; (percent of resistant species at 256 ug/mL)
Summary of the method: (§4)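 Broth serial-dilution test in Sabouraud broth at pH 7.2 or 5.8, against 3 fresh clinical non-albicans isolates (two C. glabrata, one C. krusei). Inocula were 10³/mL, pre-grown 18 h at 37 °C. Compound was twofold-diluted over 0.25–256 µg/mL and read at 24 h, 37 °C for visible growth.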

Candida [12] = assay: Tested in vitro for antifungal activity against Candida species. at pH 5.8; summary of the method: as §1
Candida albicans [13] = assay: IIn vitro antifungal activity against 40 strains of Candida albicans at pH 5.8; (percent of resistant species at 256 ug/mL); summary of the method: as §2
Candida albicans [14] = assay: In vitro antifungal activity against 40 strains of Candida albicans at pH 5.8; (percent of resistant species at 256 ug/mL); summary of the method: as §2
Candida [15] = assay: Tested in vitro for antifungal activity against Candida species. at pH 5.8 (percent of resistant species at 256 ug/mL); summary of the method: as §4
Candida albicans [16] = assay: In vitro antifungal activity against 40 strains of Candida albicans at pH 7.2; minimum inhibitory concentration (range is from 1 to 32); summary of the method: as §3
Candida [17] = assay: Tested in vitro for antifungal activity against Candida species. at pH 5.8; range is from 1 to 64; summary of the method: as §1
Candida [18] = assay: Tested In vitro for antifungal activity against Candida species. at pH 7.2; (range is from 4 to 16); summary of the method: as §1
Candida albicans [19] = assay: In vitro antifungal activity against 40 strains of Candida albicans at pH 5.8; value ranges from 0.5 to 4); summary of the method: as §3

Chain of Lanosterol 14-alpha demethylase (P10613 whole entry): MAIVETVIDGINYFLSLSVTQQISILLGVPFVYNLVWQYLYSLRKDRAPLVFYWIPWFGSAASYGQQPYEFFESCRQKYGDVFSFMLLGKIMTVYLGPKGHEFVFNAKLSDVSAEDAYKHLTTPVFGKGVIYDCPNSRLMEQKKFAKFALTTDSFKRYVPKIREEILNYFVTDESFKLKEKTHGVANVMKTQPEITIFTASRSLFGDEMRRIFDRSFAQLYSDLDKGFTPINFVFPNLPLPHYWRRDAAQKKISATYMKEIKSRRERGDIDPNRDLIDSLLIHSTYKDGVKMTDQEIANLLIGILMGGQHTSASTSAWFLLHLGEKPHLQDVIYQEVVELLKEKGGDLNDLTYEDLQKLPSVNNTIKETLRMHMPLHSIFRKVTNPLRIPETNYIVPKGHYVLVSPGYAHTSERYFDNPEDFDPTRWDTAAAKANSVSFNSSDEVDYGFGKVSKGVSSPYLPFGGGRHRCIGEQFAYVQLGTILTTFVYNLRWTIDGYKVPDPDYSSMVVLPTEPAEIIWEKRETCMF

Ratio [1]: 0.7
Compound: Cc1ccc([C@@H](c2ccc(NC(=O)c3ccc(Cl)cc3Cl)cc2)n2ccnc2)cc1

Ratio [1]: 3.6
Compound: COc1ccc([C@@H](Cc2ccc(Cl)cc2Cl)n2ccnc2)cc1

Ratio [1]: 7.2
Compound: COc1ccc([C@H](Cc2ccccc2-n2cccc2)n2ccnc2)cc1

Ratio [1]: 1
Compound: Fc1ccc(-c2c[nH]cc2[C@@H](c2ccccc2)n2ccnc2)cc1

Ratio [1]: 62
Compound: COc1ccc([C@@H]([C@@H](Cc2ccc(Cl)cc2Cl)c2ccc(Cl)cc2)n2cncn2)cc1

Ratio [1]: 1.8
Compound: Fc1ccc(-n2ccc([C@H](c3ccc(Cl)cc3)n3ccnc3)c2)cc1

Ratio [1]: 0.5
Compound: Cc1ccc([C@H](c2ccc([N+](=O)[O-])cc2)n2ccnc2)cc1

Compound: FC(F)(F)c1ccc(-c2c[nH]cc2[C@@H](c2ccc(Cl)cc2Cl)n2ccnc2)cc1
Range (Candida [2]): 32 µg/mL | Resistance (Candida [3]): 0% | Range (Candida albicans [4]): 16 µg/mL | MIC (Candida [5]): 17.3 µg/mL (≈ 39.7 µM) | MIC50 (Candida [5]): 16 µg/mL (≈ 36.7 µM) | MIC90 (Candida [5]): 32 µg/mL (≈ 73.4 µM) | Range (Candida albicans [6]): 64 µg/mL | Resistance (Candida albicans [7]): 0% | Range (Candida [8]): 16 µg/mL | MIC (Candida albicans [9]): 7.63 µg/mL (≈ 17.5 µM) | MIC50 (Candida albicans [9]): 4 µg/mL (≈ 9.17 µM) | MIC90 (Candida albicans [9]): 8 µg/mL (≈ 18.3 µM) | MIC (Candida albicans [10]): 4.8 µg/mL (≈ 11 µM) | MIC50 (Candida albicans [10]): 4 µg/mL (≈ 9.17 µM) | MIC90 (Candida albicans [10]): 8 µg/mL (≈ 18.3 µM) | Resistance (Candida [11]): 0% | MIC (Candida [12]): 16 µg/mL (≈ 36.7 µM) | MIC50 (Candida [12]): 16 µg/mL (≈ 36.7 µM) | MIC90 (Candida [12]): 16 µg/mL (≈ 36.7 µM) | Resistance (Candida albicans [13]): 0%

Ratio [1]: 1
Compound: O=[N+]([O-])c1ccc([C@@H](c2ccc(Cl)cc2)n2ccnc2)cc1

Ratio [1]: 63
Compound: COc1ccc([C@H](Cc2ccccc2Cl)n2ccnc2)cc1

Ratio [1]: 32
Compound: COc1ccc([C@H](Cc2cccc(Cl)c2)n2ccnc2)cc1

Ratio [1]: 1.8
Compound: Fc1ccc([C@@H](c2ccn(-c3ccc(Cl)cc3)c2)n2ccnc2)cc1

Compound: Cn1cc(-c2ccc(Cl)cc2)c([C@H](c2ccc(Cl)cc2Cl)n2ccnc2)c1
Resistance (Candida albicans [14]): 0% | Ratio [1]: 3 | Resistance (Candida [15]): 0% | Range (Candida albicans [16]): 32 µg/mL | MIC (Candida [5]): 6.1 µg/mL (≈ 14.6 µM) | MIC50 (Candida [5]): 16 µg/mL (≈ 38.4 µM) | MIC90 (Candida [5]): 32 µg/mL (≈ 76.8 µM) | Range (Candida [17]): 64 µg/mL | Resistance (Candida albicans [7]): 0% | MIC (Candida albicans [9]): 5.3 µg/mL (≈ 12.7 µM) | MIC50 (Candida albicans [9]): 2 µg/mL (≈ 4.8 µM) | MIC90 (Candida albicans [9]): 16 µg/mL (≈ 38.4 µM) | MIC (Candida albicans [10]): 2.54 µg/mL (≈ 6.09 µM) | MIC50 (Candida albicans [10]): 0.5 µg/mL (≈ 1.2 µM) | MIC90 (Candida albicans [10]): 2 µg/mL (≈ 4.8 µM) | Resistance (Candida [11]): 0% | Range (Candida [18]): 16 µg/mL | MIC (Candida [12]): 4.5 µg/mL (≈ 10.8 µM) | MIC50 (Candida [12]): 2 µg/mL (≈ 4.8 µM) | MIC90 (Candida [12]): 64 µg/mL (≈ 154 µM) | Range (Candida albicans [19]): 4 µg/mL

Ratio [1]: 0.9
Compound: Cn1cc(-c2ccc(Cl)cc2)c([C@@H](c2ccccc2)n2ccnc2)c1

Ratio [1]: 42
Compound: Cc1ccc(-c2cn(Cc3ccc(Cl)cc3Cl)cc2[C@@H](c2ccccc2)n2ccnc2)cc1

Ratio [1]: 3
Compound: Clc1ccc([C@@H](c2ccn(-c3ccc(Cl)cc3)c2)n2ccnc2)cc1

Ratio [1]: 58
Compound: COc1ccc([C@H](Cc2cccc(-n3cccc3)c2)n2ccnc2)cc1

Ratio [1]: 0.5
Compound: Clc1ccc([C@@H](c2ccc(-n3cccc3)cc2)n2ccnc2)cc1

Ratio [1]: 4.1
Compound: c1ccc([C@H](c2ccn(-c3ccccc3)c2)n2ccnc2)cc1

Ratio [1]: 10.5
Compound: COc1ccc([C@@H]([C@@H](Cc2ccc(Cl)cc2Cl)c2ccc(Cl)cc2)n2ccnc2)cc1

Ratio [1]: 40
Compound: Clc1ccc(-c2cn(Cc3ccc(Cl)cc3Cl)cc2[C@@H](c2ccccc2)n2ccnc2)cc1

Ratio [1]: 4
Compound: Cn1cc(-c2ccccc2)c([C@H](c2ccccc2)n2ccnc2)c1

Ratio [1]: 1.9
Compound: Cc1ccc([C@H](c2ccn(-c3ccc(F)cc3)c2)n2ccnc2)cc1

Ratio [1]: 64
Compound: COc1ccc(C[C@@H](c2ccc(OC)cc2)n2cnnc2)cc1

Ratio [1]: 4
Compound: COc1ccc([C@H](Cc2ccc(Cl)cc2)n2ccnc2)cc1

Ratio [1]: 63
Compound: COc1ccc([C@H](Cc2ccccc2F)n2ccnc2)cc1

Ratio [1]: 4
Compound: Fc1ccc(-n2ccc([C@@H](c3ccccc3)n3ccnc3)c2)cc1
